As a reminder, the Ki is a dissociation constant, usually derived from enzyme kinetics or from competition with a known ligand. For orientation: MIC means the smallest concentration in the dilution series that meets the test's criterion for growth inhibition. By inhibition is commonly meant how much of the control response was suppressed. As usually defined, the fraction unbound is the share of the substance not bound to proteins or other matrix. A higher fraction unbound goes with much free substance.

Structures are written as SMILES. ≈ marks a conversion by molar mass, not a printed value.

Chain of Elastase (Pseudomonas aeruginosa (strain ATCC 15692 / PAO1 / 1C / PRS 101 / LMG12228)) (P14756 198-498 limits assumed): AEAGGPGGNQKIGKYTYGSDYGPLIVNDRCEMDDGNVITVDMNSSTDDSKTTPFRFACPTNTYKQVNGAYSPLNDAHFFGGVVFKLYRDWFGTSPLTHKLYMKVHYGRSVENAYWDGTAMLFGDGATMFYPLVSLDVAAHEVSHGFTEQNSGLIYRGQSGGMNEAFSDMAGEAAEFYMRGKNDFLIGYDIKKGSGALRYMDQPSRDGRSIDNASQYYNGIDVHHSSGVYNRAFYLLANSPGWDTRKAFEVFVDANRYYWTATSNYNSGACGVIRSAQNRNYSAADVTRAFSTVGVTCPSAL

Tested on in the first series: not listed separately
Nature of the series: Inhibition of Escherichia coli LpxC C63A mutant assessed as inhibition constant incubated for 30 mins by microplate reader analysis.
Settings: not given
An outline of the steps: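 Purified E. coli LpxC C63A (15 nM final), expressed in E. coli BL21(DE3), with 25 μM UDP-3-O-[(R)-3-hydroxymyristoyl]-N-acetylglucosamine. Buffer was 40 mM MES pH 6.0, 80 μM DTT, 0.02% Brij 35 and 2% DMSO, with inhibitor at 20 nM–20 μM, for 30 min at 37 °C. The reaction was stopped with NaOH, neutralised with acetic acid, and product was derivatised with o-phthaldialdehyde/2-mercaptoethanol (ex 340, em 460 nm). Runs were done at least three times.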
As to `O=C(NC[C@H](OCc1ccc(C#Cc2ccc(CN3CCOCC3)cc2)cc1)C(=O)NO)c1ccc(-c2ccccc2)cc1`, the inhibition constant (Ki) is over 2540 nM.
For `O=C(NO)[C@@H](CN(Cc1ccccc1)Cc1ccccc1)OCc1ccc(C#Cc2ccc(CN3CCOCC3)cc2)cc1`, the Ki was over 2540 nM.
Regarding `Cc1noc(C)c1C(=O)NC[C@@H](OCc1ccc(C#Cc2ccc(CN3CCOCC3)cc2)cc1)C(=O)NO`, the Ki is over 2540 nM.
On to `O=C(NO)[C@H](OCc1ccc(C#Cc2ccc(CN3CCOCC3)cc2)cc1)[C@@H](O)COCc1ccccc1`, for which the Ki stood at 870 nM.
Still for that read-out and setting: under `O=C(NC[C@H](OCc1ccc(C#Cc2ccc(CN3CCOCC3)cc2)cc1)C(=O)NO)c1c[nH]c2ccccc12` stands 10.7 nM.
For `Cc1noc(C)c1C(=O)NC[C@H](OCc1ccc(C#Cc2ccc(CN3CCOCC3)cc2)cc1)C(=O)NO`, the Ki came to 127 nM.
The same measure, in the same setting: with `O=C(NC[C@H](OCc1ccc(C#Cc2ccc(CN3CCOCC3)cc2)cc1)C(=O)NO)c1ccc2ccccc2n1` the figure was 377 nM; with `O=C(NC[C@H](OCc1ccc(C#Cc2ccc(CN3CCOCC3)cc2)cc1)C(=O)NO)c1cc(-c2ccccc2)[nH]n1`, 85.2 nM; with `O=C(NO)[C@@H](CO)OCc1ccc(C#Cc2ccc(CN3CCOCC3)cc2)cc1`, 240 nM.
As to `O=C(NC[C@@H](OCc1ccc(C#Cc2ccc(CN3CCOCC3)cc2)cc1)C(=O)NO)c1ccc2ccccc2n1`, the Ki is over 2540 nM.
`O=C(NC[C@@H](OCc1ccc(C#Cc2ccc(CN3CCOCC3)cc2)cc1)C(=O)NO)c1ccc(-c2ccccc2)cc1`: the inhibition constant Ki was over 2540 nM.
With `O=C(NC[C@@H](OCc1ccc(C#Cc2ccc(CN3CCOCC3)cc2)cc1)C(=O)NO)c1c[nH]c2ccccc12`, the inhibition constant Ki is 1580 nM.
Take `O=C(COCc1ccc(C#Cc2ccc(CN3CCOCC3)cc2)cc1)NO`: the Ki worked out at 1500 nM.
With `O=C(NC[C@@H](OCc1ccc(C#Cc2ccc(CN3CCOCC3)cc2)cc1)C(=O)NO)c1cnc2ccccc2c1`, the inhibitory constant (Ki) was over 2540 nM.
With `O=C(NC[C@@H](OCc1ccc(C#Cc2ccc(CN3CCOCC3)cc2)cc1)C(=O)NO)c1ccc(Oc2ccccc2)cc1`, the inhibition constant (Ki) was over 2540 nM.
Turning to `O=C(NC[C@H](OCc1ccc(C#Cc2ccc(CN3CCOCC3)cc2)cc1)C(=O)NO)c1cccc(-c2ccccc2)c1`, the Ki turned out to be 41.5 nM.
Turning to `O=C(NC[C@H](OCc1ccc(C#Cc2ccc(CN3CCOCC3)cc2)cc1)C(=O)NO)c1cnc2ccccc2c1`, the Ki was found to be 117 nM.
On the same count and under the same terms, under `O=C(NC[C@@H](OCc1ccc(C#Cc2ccc(CN3CCOCC3)cc2)cc1)C(=O)NO)c1cc2ccccc2[nH]1` stands over 2540 nM.

In the next series the test system is Escherichia coli. In words: Antibacterial activity against Escherichia coli BL21(DE3) assessed as inhibition of visible bacterial growth incubated for 20 hrs by microdilution method. Type of series: functional.
Settings: not given
In short, it runs like this: (§1)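 Broth microdilution in LB. Overnight cultures (37 °C, 200 rpm) were diluted 1:1000 and mixed with 2-fold compound dilutions in DMSO, giving 5 × 10⁵ cfu mL⁻¹, 5% DMSO and final compound concentrations of 64–0.016 μg mL⁻¹. Plates were incubated 20 h at 37 °C. MIC was the lowest concentration preventing visible growth, from at least three runs on separate days.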
(In broth dilution the organism is exposed to a series of concentrations in liquid medium.)
For `O=C(NO)[C@@H](CN(Cc1ccccc1)Cc1ccccc1)OCc1ccc(C#Cc2ccc(CN3CCOCC3)cc2)cc1`, the MIC is over 64 µg/mL.
The same measure, in the same setting: with `O=C(NO)[C@H](OCc1ccc(C#Cc2ccc(CN3CCOCC3)cc2)cc1)[C@@H](O)COCc1ccccc1` the figure was over 64 µg/mL.
Still for that read-out and setting: under `O=C(NO)[C@@H](CO)OCc1ccc(C#Cc2ccc(CN3CCOCC3)cc2)cc1` stands 64 µg/mL (≈ 156 µM); under `O=C(COCc1ccc(C#Cc2ccc(CN3CCOCC3)cc2)cc1)NO`, 64 µg/mL (≈ 168 µM).

The subject of another series is Escherichia coli. In words: Antibacterial activity against Escherichia coli D22 assessed as inhibition of visible bacterial growth incubated for 20 hrs by microdilution method.
Settings: not given
Format: functional. An outline of the steps:
as §1
With `O=C(NO)[C@H](OCc1ccc(C#Cc2ccc(CN3CCOCC3)cc2)cc1)[C@@H](O)COCc1ccccc1`, the MIC is 4 µg/mL (≈ 7.54 µM).
On to `O=C(NO)[C@@H](CO)OCc1ccc(C#Cc2ccc(CN3CCOCC3)cc2)cc1`, for which the MIC was 2 µg/mL (≈ 4.87 µM).
Turning to `O=C(COCc1ccc(C#Cc2ccc(CN3CCOCC3)cc2)cc1)NO`, the MIC is 1 µg/mL (≈ 2.63 µM).

Another series concerns Escherichia coli. Nature of the series: Antibacterial activity against Escherichia coli BL21(DE3) assessed as Diameter of inhibition zone incubated for 20 hrs by disc diffusion assay. Format: functional.
Settings: not given
In short, it runs like this: (§2)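 E. coli BL21(DE3) and the defective strain D22 were grown overnight in LB at 37 °C and 200 rpm, and 150 μL was spread on LB agar. Each compound (0.15 μmol in 10 or 15 μL DMSO) was spotted on 6 mm filter paper discs, with DMSO as negative and CHIR-090 as positive control. Plates were incubated overnight at 37 °C and the growth-inhibition zone diameter was measured.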
A general note: In agar diffusion tests the substance spreads into inoculated agar from a disc or well.
`O=C(NO)[C@@H](CN(Cc1ccccc1)Cc1ccccc1)OCc1ccc(C#Cc2ccc(CN3CCOCC3)cc2)cc1`: the “diameter of the inhibition zone (DIZ)” value was “<=6 mm”.
On the same count and under the same terms, with `O=C(NO)[C@H](OCc1ccc(C#Cc2ccc(CN3CCOCC3)cc2)cc1)[C@@H](O)COCc1ccccc1` the figure was 8.5 mm; with `O=C(NO)[C@@H](CO)OCc1ccc(C#Cc2ccc(CN3CCOCC3)cc2)cc1`, 12.3 mm.
With `O=C(NC[C@@H](OCc1ccc(C#Cc2ccc(CN3CCOCC3)cc2)cc1)C(=O)NO)c1ccc2ccccc2n1`, the “diameter of the inhibition zone (DIZ)” value is “<=6 mm”.
As for `O=C(COCc1ccc(C#Cc2ccc(CN3CCOCC3)cc2)cc1)NO`, the “diameter of the inhibition zone (DIZ)” value was 16.5 mm.

For a further series, the system named is Escherichia coli. Nature of the series: Antibacterial activity against Escherichia coli D22 assessed as diameter of inhibition zone incubated for 20 hrs by disc diffusion assay. Type of series: functional.
Settings: not given
In short, it runs like this: as §2
As to `O=C(NO)[C@@H](CN(Cc1ccccc1)Cc1ccccc1)OCc1ccc(C#Cc2ccc(CN3CCOCC3)cc2)cc1`, the “diameter of the inhibition zone (DIZ)” value is listed as “<=6 mm”.
Turning to `O=C(NO)[C@H](OCc1ccc(C#Cc2ccc(CN3CCOCC3)cc2)cc1)[C@@H](O)COCc1ccccc1`, the “diameter of the inhibition zone (DIZ)” value worked out at 13.3 mm.
Regarding `O=C(NO)[C@@H](CO)OCc1ccc(C#Cc2ccc(CN3CCOCC3)cc2)cc1`, the “diameter of the inhibition zone (DIZ)” value stood at 22 mm.
With `O=C(COCc1ccc(C#Cc2ccc(CN3CCOCC3)cc2)cc1)NO`, the “diameter of the inhibition zone (DIZ)” value is recorded as 20.3 mm.

A further series addresses Elastase (Pseudomonas aeruginosa (strain ATCC 15692 / PAO1 / 1C / PRS 101 / LMG12228)) (UniProt P14756). In words: Inhibition of Pseudomonas aeruginosa PA14 LasB at 20 uM by FRET assay relative to control.
Settings: not given
In turn, `O=C(NC[C@H](OCc1ccc(C#Cc2ccc(CN3CCOCC3)cc2)cc1)C(=O)NO)c1ccc(-c2ccccc2)cc1` had an inhibition of under 10%.
On the same count and under the same terms, under `Cc1noc(C)c1C(=O)NC[C@@H](OCc1ccc(C#Cc2ccc(CN3CCOCC3)cc2)cc1)C(=O)NO` stands under 10%; under `O=C(NO)[C@H](OCc1ccc(C#Cc2ccc(CN3CCOCC3)cc2)cc1)[C@@H](O)COCc1ccccc1`, under 10%.
With `O=C(NC[C@H](OCc1ccc(C#Cc2ccc(CN3CCOCC3)cc2)cc1)C(=O)NO)c1cc(-c2ccccc2)[nH]n1`, the inhibition is under 10%.
Turning to `O=C(NC[C@H](OCc1ccc(C#Cc2ccc(CN3CCOCC3)cc2)cc1)C(=O)NO)c1cccc(-c2ccccc2)c1`, the inhibition is under 10%.
The compound `O=C(NC[C@H](OCc1ccc(C#Cc2ccc(CN3CCOCC3)cc2)cc1)C(=O)NO)c1cnc2ccccc2c1` returned an inhibition of under 10%.

Tested on in the next series: not listed separately
Nature of the series: Metabolic stability in CD-1 mouse microsome. Type of series: ADME. The note with it: microsomes.
Take `O=C(NC[C@H](OCc1ccc(C#Cc2ccc(CN3CCOCC3)cc2)cc1)C(=O)NO)c1c[nH]c2ccccc12`: the Stability result is “Stable”.

Tested on in the next series: not listed separately
Nature of the series: Plasma protein binding in human.
Settings: not given
Format: ADME, cell-free.
`O=C(NC[C@H](OCc1ccc(C#Cc2ccc(CN3CCOCC3)cc2)cc1)C(=O)NO)c1c[nH]c2ccccc12` came in with a fraction unbound of under 0.03.

The species entered for the next series is Homo sapiens. In words: Inhibition of TACE (unknown origin) at 100 uM relative to control.
Settings: not given
The compound `O=C(NC[C@H](OCc1ccc(C#Cc2ccc(CN3CCOCC3)cc2)cc1)C(=O)NO)c1c[nH]c2ccccc12` came in with an inhibition of under 10%.

These data come from ChEMBL document CHEMBL6120954, “Development of Fragment-Based Inhibitors of the Bacterial Deacetylase LpxC with Low Nanomolar Activity” (J Med Chem, 2024).
